Assay results gathered from unrelated publications.
Lines come from different studies, so protocols differ.
UGT2B7: UDP-glucuronosyltransferase 2B7 (UGT2B7, Homo sapiens, UniProt P16662)

SMILES | target or system | test | test system | setting | quantity | value
COc1ccc(C[C@@H]2NC(=O)[C@H]([C@@H](C)O)NC(=O)[C@@H]3[C@@H]4CCN3C(=O)[C@@H]3Cc5cn(c6ccc(F)cc56)CCCCCCN(Cc5ccc(cc5)CCNC(=O)[C@]5(C)CCCN5C2=O)C(=O)CCC(=O)N[C@@H](C)C(=O)N[C@H](CNC(=O)CCCCC[N+](C)(C)C)C(=O)N[C@@H](Cc2cccc(c2)CNC(=O)CO4)C(=O)N3)cc1 |  |  | human, plasma | oral, 200 mg, single dose | Tmax | 14.5 h
C=C1CC[C@@H]2[C@](C)(CO)[C@H](O)CC[C@@]2(C)[C@@H]1/C=C/C1=CCOC1=O | UGT2B7 | enzyme activity, inhibitor |  |  | Ki | 6.9 µM
Cc1ncc2n1-c1ccc(Cl)cc1C(c1ccccc1F)=NC2 |  |  | human, plasma | intravenous, 3 µg, single dose | Tmax | 0.0333 h
Cc1ncc2n1-c1ccc(Cl)cc1C(c1ccccc1F)=NC2 |  |  | human, plasma | oral, 2 mg, single dose | Tmax | 0.67 h
CSCC[C@H](NC(=O)COCCOCCNC(=O)COCCOCCNC(=O)CC[C@H](NC(=O)CCCCCCCCCCCCCCCCC(=O)O)C(=O)O)C(=O)N[C@H]1CSSC[C@@H](C(=O)NCC(=O)N[C@@H](CO)C(=O)NCC(=O)N[C@@H](CO)C(=O)N[C@@H](CC(=O)O)C(=O)N[C@@H](Cc2ccc(O)cc2)C(=O)N[C@@H](CCCCN)C(=O)N[C@@H](CC(=O)O)C(=O)N[C@@H](CC(=O)O)C(=O)N[C@@H](CC(=O)O)C(=O)N[C@@H](CC(=O)O)C(=O)N[C@@H](CCCCN)C(N)=O)NC(=O)[C@H](Cc2ccccc2)NC(=O)[C@@H]2CCCN2C(=O)[C@H](Cc2c[nH]c3ccccc23)NC(=O)[C@H](CC(C)C)NC(=O)[C@H](CCSC)NC(=O)[C@H](Cc2c[nH]cn2)NC(=O)[C@H](Cc2ccccc2)NC(=O)[C@H](Cc2c[nH]cn2)NC(=O)[C@H]([C@@H](C)O)NC(=O)[C@H](Cc2ccccc2)NC1=O |  |  | male Sprague-Dawley rat, plasma | intravenous | MRT | 13.7 h
CC(Cc1ccccc1)NCCn1cnc2c1c(=O)n(C)c(=O)n2C (centres unmarked) | Voltage-gated inwardly rectifying potassium channel KCNH2 (KCNH2, Homo sapiens, UniProt Q12809) | ligand displacement, radioligand |  | 10 µM | inhibition | -4%
Cl.Cl.O=C(CCN1CCCCC1)c1ccc(-c2ccc(C(=O)CCN3CCCCC3)cc2)cc1 |  |  | Sprague-Dawley rat, plasma | oral, 100 mg/kg | MRT(0-t) | 12.2 h
C=C1CCC2C(C)(CO)C(=O)CCC2(C)C1C=CC1=CCOC1=O (centres unmarked) | UGT2B7 | enzyme activity, inhibitor |  |  | Ki | 13.7 µM
CC(=C/C=C/C(C)=C/C(=O)O)/C=C1\CCCc2ccccc21 |  |  | human, plasma | oral, 20 mg, single dose, fasted, healthy volunteers | Tmax | 2.88 h
O=C(O)c1cn(Cc2ccc(F)cc2)c2ccccc12 | UGT2B7 | enzyme activity, substrate |  |  | Km | 61.5 µM
CN(C)CCc1c[nH]c2ccccc12 |  |  | human, plasma | intravenous, 9 mg, healthy volunteers, infusion | Tmax | 0.16 h
N=C(N)NCCC[C@@H](NC(=O)[C@@H](N)Cc1ccccc1)C(=O)N[C@@H](Cc1ccccc1)C(=O)N[C@@H](CCCCN)C(N)=O |  |  | human, plasma | subcutaneous, 15 mg, patients | Tmax | 0.75 h
C[C@@H](c1ccc2nccn2c1)n1nnc2ncc(-c3cnn(C)c3)nc21 |  |  | human, plasma | oral, 600 mg | Tmax | 4 h
O=C1[O][Pt]2([NH][C@@H]3CCCC[C@H]3[NH]2)[O]C1=O (relative stereo) |  |  | cynomolgus monkey, plasma | oral, 10 mg/kg | MRT | 19.7 h
